Laboratory results: ChEMBL document CHEMBL1795311, “Synthesis, antiproliferative activity, and mechanism of action of a series of 2-{[(2E)-3-phenylprop-2-enoyl]amino}benzamides” (Eur J Med Chem, 2011)

Columns and labels:
Format in all cases: functional
SF-539 = assay: Growth inhibition of human SF539 cells after 48 hrs by SRB assay; details: SF-539, 48 h
Procedure, shortened: (§1)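 NCI DTP panel cells grown in RPMI 1640 with 5% FBS and 2 mM L-glutamine, preincubated 24 h, then given five concentrations (10-fold or ½-log dilutions from DMSO stock) for 48 h at 37 °C. Cells fixed with TCA, stained with SRB, absorbance read at 515 nm, with time-zero plates as reference.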

HOP-92 = assay: Growth inhibition of human HOP92 cells after 48 hrs by SRB assay; details: HOP-92, 48 h; procedure, shortened: as §1
K562 [1] = assay: Growth inhibition of human K562 cells after 48 hrs by SRB assay; details: K562, 48 h; procedure, shortened: as §1
NCI-H460 = assay: Growth inhibition of human NCI-H460 cells after 48 hrs by SRB assay; details: NCI-H460, 48 h; procedure, shortened: as §1
K562 [2] = assay: Antiproliferative activity against human K562 cells at 10 uM after 48 hrs by trypan blue assay; details: K562, 48 h, read-out: GI
786-0 = assay: Growth inhibition of human 786-0 cells after 48 hrs by SRB assay; details: 786-0, 48 h; procedure, shortened: as §1
SW-620 = assay: Growth inhibition of human SW620 cells after 48 hrs by SRB assay; details: SW-620, 48 h
Procedure, shortened: (§2)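 Run by the NCI Developmental Therapeutics Program: cells in RPMI 1640 with 5% FBS and 2 mM L-glutamine, plated at 5000–40,000 cells/well and grown 24 h before dosing. Drug (DMSO stock) given at five concentrations for 48 h at 37 °C, 5% CO2. Adherent cells fixed with cold TCA, stained with 0.4% SRB and read at 515 nm. GI50, TGI and LC50 taken from the time-zero, control and treated absorbances.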

LOX IMVI = assay: Growth inhibition of human LOXIMVI cells after 48 hrs by SRB assay; procedure, shortened: as §1
SK-MEL-2 = assay: Growth inhibition of human SK-MEL-2 cells after 48 hrs by SRB assay; details: SK-MEL-2, 48 h; procedure, shortened: as §2
ACHN = assay: Growth inhibition of human ACHN cells after 48 hrs by SRB assay; procedure, shortened: as §1
SF-295 = assay: Growth inhibition of human SF295 cells after 48 hrs by SRB assay; details: SF-295, 48 h; procedure, shortened: as §1
UACC-62 = assay: Growth inhibition of human UACC62 cells after 48 hrs by SRB assay; details: UACC-62, 48 h; procedure, shortened: as §2
CAKI-1 = assay: Growth inhibition of human Caki1 cells after 48 hrs by SRB assay; details: CAKI-1, 48 h; procedure, shortened: as §1
PC-3 = assay: Growth inhibition of human PC3 cells after 48 hrs by SRB assay; details: PC-3, 48 h; procedure, shortened: as §1
OVCAR-5 = assay: Growth inhibition of human OVCAR5 cells after 48 hrs by SRB assay; details: OVCAR-5, 48 h; procedure, shortened: as §1
DU-145 = assay: Growth inhibition of human DU145 cells after 48 hrs by SRB assay; details: DU-145, 48 h; procedure, shortened: as §1
OVCAR-8 = assay: Growth inhibition of human OVCAR8 cells after 48 hrs by SRB assay; details: OVCAR-8, 48 h; procedure, shortened: as §1
M14 = assay: Growth inhibition of human M14 cells after 48 hrs by SRB assay; details: M14, 48 h; procedure, shortened: as §1
HL-60 = assay: Growth inhibition of human HL60 cells after 48 hrs by SRB assay; details: HL-60, 48 h; procedure, shortened: as §1
MOLT-4 = assay: Growth inhibition of human MOLT4 cells after 48 hrs by SRB assay; details: MOLT-4, 48 h; procedure, shortened: as §1
COLO 205 = assay: Growth inhibition of human COLO205 cells after 48 hrs by SRB assay; details: COLO 205, 48 h; procedure, shortened: as §1
NCI-H226 = assay: Growth inhibition of human NCI-H226 cells after 48 hrs by SRB assay; details: NCI-H226, 48 h; procedure, shortened: as §1
SN12C = assay: Growth inhibition of human SN12C cells after 48 hrs by SRB assay; procedure, shortened: as §2
T47D = assay: Growth inhibition of human T47D cells after 48 hrs by SRB assay; procedure, shortened: as §2
MDA-MB-231 = assay: Growth inhibition of human MDA-MB-231 cells after 48 hrs by SRB assay; details: MDA-MB-231, 48 h; procedure, shortened: as §1
HCT-15 = assay: Growth inhibition of human HCT15 cells after 48 hrs by SRB assay; details: HCT-15, 48 h; procedure, shortened: as §1
MCF7 = assay: Growth inhibition of human MCF7 cells after 48 hrs by SRB assay; details: MCF7, 48 h; procedure, shortened: as §1
UACC-257 = assay: Growth inhibition of human UACC257 cells after 48 hrs by SRB assay; details: UACC-257, 48 h; procedure, shortened: as §2
SF-268 = assay: Growth inhibition of human SF268 cells after 48 hrs by SRB assay; details: SF-268, 48 h; procedure, shortened: as §1
NCI-H23 = assay: Growth inhibition of human NCI-H23 cells after 48 hrs by SRB assay; details: NCI-H23, 48 h; procedure, shortened: as §1
RXF 393 = assay: Growth inhibition of human RXF393 cells after 48 hrs by SRB assay; details: RXF 393, 48 h; procedure, shortened: as §1
KM12 = assay: Growth inhibition of human KM12 cells after 48 hrs by SRB assay; details: KM12, 48 h; procedure, shortened: as §1
BT-549 = assay: Growth inhibition of human BT549 cells after 48 hrs by SRB assay; details: BT-549, 48 h; procedure, shortened: as §1
CCRF-CEM = assay: Growth inhibition of human CCRF-CEM cells after 48 hrs by SRB assay; procedure, shortened: as §1
SNB-75 = assay: Growth inhibition of human SNB75 cells after 48 hrs by SRB assay; details: SNB-75, 48 h; procedure, shortened: as §2
A498 = assay: Growth inhibition of human A498 cells after 48 hrs by SRB assay; details: A498, 48 h; procedure, shortened: as §1
IGROV-1 = assay: Growth inhibition of human IGROV1 cells after 48 hrs by SRB assay; details: IGROV-1, 48 h; procedure, shortened: as §1
A549 = assay: Growth inhibition of human A549 cells after 48 hrs by SRB assay; details: A549, 48 h; procedure, shortened: as §1
Malme-3M = assay: Growth inhibition of human MALME-3M cells after 48 hrs by SRB assay; procedure, shortened: as §1
SK-MEL-28 = assay: Growth inhibition of human SK-MEL-28 cells after 48 hrs by SRB assay; details: SK-MEL-28, 48 h; procedure, shortened: as §2
RPMI-8226 = assay: Growth inhibition of human RPMI8226 cells after 48 hrs by SRB assay; details: RPMI-8226, 48 h; procedure, shortened: as §1
HOP-62 = assay: Growth inhibition of human HOP62 cells after 48 hrs by SRB assay; details: HOP-62, 48 h; procedure, shortened: as §1
HT-29 = assay: Growth inhibition of human HT-29 cells after 48 hrs by SRB assay; details: HT-29, 48 h; procedure, shortened: as §1
EKVX = assay: Growth inhibition of human EKVX cells after 48 hrs by SRB assay; procedure, shortened: as §1
SK-OV-3 = assay: Growth inhibition of human SKOV3 cells after 48 hrs by SRB assay; details: SK-OV-3, 48 h; procedure, shortened: as §2
TK-10 = assay: Growth inhibition of human TK10 cells after 48 hrs by SRB assay; details: TK-10, 48 h; procedure, shortened: as §2

SMILES: NC(=O)c1cc(I)ccc1NC(=O)/C=C/c1ccccc1
- GI50 (SF-539): 0.445 µM
- GI50 (HOP-92): 21.2 µM
- GI50 (K562 [1]): 0.92 µM
- GI50 (NCI-H460): 0.453 µM
- inhibition of growth at 10 µM (K562 [2]): 74.5%
- GI50 (786-0): 1.43 µM
- GI50 (SW-620): 0.541 µM
- GI50 (LOX IMVI): 3.75 µM
- GI50 (SK-MEL-2): 1.4 µM
- GI50 (ACHN): 3.7 µM
- GI50 (SF-295): 0.35 µM
- GI50 (UACC-62): 0.632 µM
- GI50 (CAKI-1): 0.648 µM
- GI50 (PC-3): 0.628 µM
- GI50 (OVCAR-5): 3.52 µM
- GI50 (DU-145): 0.477 µM
- GI50 (OVCAR-8): 1.06 µM
- GI50 (M14): 0.429 µM
- GI50 (HL-60): 0.0542 µM
- GI50 (MOLT-4): 0.202 µM
- GI50 (COLO 205): 0.343 µM
- GI50 (NCI-H226): 1.09 µM
- GI50 (SN12C): 0.635 µM
- GI50 (T47D): 0.857 µM
- GI50 (MDA-MB-231): 0.596 µM
- GI50 (HCT-15): 0.586 µM
- GI50 (MCF7): 0.45 µM
- GI50 (UACC-257): 14.3 µM
- GI50 (SF-268): 2.31 µM
- GI50 (NCI-H23): 0.84 µM
- GI50 (RXF 393): 3.02 µM
- GI50 (KM12): 0.499 µM
- GI50 (BT-549): 9.47 µM
- GI50 (CCRF-CEM): 0.341 µM
- GI50 (SNB-75): 0.245 µM
- GI50 (A498): 2.7 µM
- GI50 (IGROV-1): 0.917 µM
- GI50 (A549): 2.65 µM
- GI50 (Malme-3M): 1.6 µM
- GI50 (SK-MEL-28): 2.51 µM
- GI50 (RPMI-8226): 0.347 µM
- GI50 (HOP-62): 0.8 µM
- GI50 (HT-29): 0.367 µM
- GI50 (EKVX): 0.734 µM
- GI50 (SK-OV-3): 0.744 µM
- GI50 (TK-10): 3.15 µM

SMILES: NC(=O)c1cc(Cl)ccc1NC(=O)/C=C/c1ccccc1
- GI50 (SF-539): 2.05 µM
- GI50 (HOP-92): 2.87 µM
- GI50 (K562 [1]): 0.845 µM
- GI50 (NCI-H460): 1.76 µM
- inhibition of growth at 10 µM (K562 [2]): 64%
- GI50 (786-0): 2.32 µM
- GI50 (SW-620): 1.99 µM
- GI50 (LOX IMVI): 4.33 µM
- GI50 (SK-MEL-2): 2.75 µM
- GI50 (ACHN): 4.75 µM
- GI50 (SF-295): 1.4 µM
- GI50 (UACC-62): 2.52 µM
- GI50 (CAKI-1): 0.263 µM
- GI50 (PC-3): 3.15 µM
- GI50 (OVCAR-5): 2.74 µM
- GI50 (DU-145): 2.16 µM
- GI50 (OVCAR-8): 3.89 µM
- GI50 (M14): 1.71 µM
- GI50 (HL-60): 1.42 µM
- GI50 (MOLT-4): 3.95 µM
- GI50 (COLO 205): 1.68 µM
- GI50 (NCI-H226): 3 µM
- GI50 (SN12C): 3.96 µM
- GI50 (T47D): 3.36 µM
- GI50 (MDA-MB-231): 2.48 µM
- GI50 (HCT-15): 2.13 µM
- GI50 (MCF7): 1.74 µM
- GI50 (UACC-257): 15.1 µM
- GI50 (SF-268): 2.9 µM
- GI50 (NCI-H23): 3.37 µM
- GI50 (RXF 393): 1.71 µM
- GI50 (KM12): 1.69 µM
- GI50 (BT-549): 3.19 µM
- GI50 (CCRF-CEM): 2.96 µM
- GI50 (SNB-75): 1.84 µM
- GI50 (A498): 3.61 µM
- GI50 (IGROV-1): 3.29 µM
- GI50 (A549): 3.77 µM
- GI50 (Malme-3M): 2.68 µM
- GI50 (SK-MEL-28): 2.88 µM
- GI50 (RPMI-8226): 2.79 µM
- GI50 (HOP-62): 3.15 µM
- GI50 (HT-29): 1.94 µM
- GI50 (EKVX): 2.83 µM
- GI50 (SK-OV-3): 2.3 µM
- GI50 (TK-10): 5.51 µM
